From ChEMBL document CHEMBL3822391, “Synthesis and Biological Evaluation of Vitamin D3 Metabolite 20S,23S-Dihydroxyvitamin D3 and Its 23R Epimer” (J Med Chem, 2016)
Calls of active or inactive are those of the source. The calls are words filed in the database; no cut-off is given here.

Key:
[1] = target: T1, 25-hydroxyvitamin D-1 alpha hydroxylase, mitochondrial (Mus musculus, UniProt O35084); assay: Activity of mouse CYP27B1 assessed as compound hydroxylation measured per mol of phospholipid after 3 mins by HPLC; assay type: ADME; settings: 0.05 h
T1 sequence (O35084 whole entry): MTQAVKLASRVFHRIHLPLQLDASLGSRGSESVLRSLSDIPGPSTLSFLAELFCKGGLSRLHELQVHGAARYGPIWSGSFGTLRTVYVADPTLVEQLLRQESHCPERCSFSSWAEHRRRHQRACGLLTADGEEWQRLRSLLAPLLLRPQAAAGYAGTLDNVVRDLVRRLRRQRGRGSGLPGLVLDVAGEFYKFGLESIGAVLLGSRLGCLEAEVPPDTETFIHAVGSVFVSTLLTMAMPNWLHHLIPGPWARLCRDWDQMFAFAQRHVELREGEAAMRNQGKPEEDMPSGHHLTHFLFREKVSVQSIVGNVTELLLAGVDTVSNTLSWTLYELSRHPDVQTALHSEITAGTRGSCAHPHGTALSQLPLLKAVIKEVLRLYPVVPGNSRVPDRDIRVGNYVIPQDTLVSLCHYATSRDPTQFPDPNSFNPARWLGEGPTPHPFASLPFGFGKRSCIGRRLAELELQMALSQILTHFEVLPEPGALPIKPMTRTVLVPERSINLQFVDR
How it was run: (§1)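 Substrate was incorporated into phospholipid vesicles at 0.0025–0.07 mol/mol PL and incubated 3 min with 0.1 µM mouse CYP27B1. Product was quantified by HPLC. Km and kcat came from a Michaelis–Menten fit, given as mean ± standard error of the curve fit.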

Vitamin D3 receptor [2] = target: T2, Vitamin D3 receptor (Homo sapiens, UniProt P11473); assay: Activation of VDR in human Caco2 cells expressing lentiviral VDRE-luciferase vector assessed as VDRE-mediated transcriptional activity measured after 24 hrs by luciferase transcriptional reporter assay; assay type: cell-based, Caco-2
T2 sequence (P11473 whole entry): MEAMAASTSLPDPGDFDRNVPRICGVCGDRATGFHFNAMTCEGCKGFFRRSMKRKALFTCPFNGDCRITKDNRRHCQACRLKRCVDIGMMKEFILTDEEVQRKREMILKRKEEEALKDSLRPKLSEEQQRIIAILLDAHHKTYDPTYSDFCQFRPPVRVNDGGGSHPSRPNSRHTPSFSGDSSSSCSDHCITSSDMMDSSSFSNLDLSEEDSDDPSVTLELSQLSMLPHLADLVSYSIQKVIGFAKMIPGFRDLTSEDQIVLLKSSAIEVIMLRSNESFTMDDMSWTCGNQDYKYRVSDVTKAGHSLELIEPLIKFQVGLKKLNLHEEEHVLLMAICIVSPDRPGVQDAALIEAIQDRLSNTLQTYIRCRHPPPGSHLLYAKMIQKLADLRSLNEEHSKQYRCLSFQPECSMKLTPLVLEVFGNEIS

[3] = Growth inhibition of human SK-MEL-188 cells measured after 48 hrs by MTS/PMS assay; assay type: functional; settings: SK-MEL-188, 48 h
Vitamin D3 receptor [4] = target: T2, Vitamin D3 receptor; assay: Activation of VDR in human HaCaT cells expressing lentiviral VDRE-luciferase vector assessed as VDRE-mediated transcriptional activity measured after 24 hrs by luciferase transcriptional reporter assay; assay type: cell-based
Vitamin D3 receptor [5] = target: T2, Vitamin D3 receptor; assay: Activation of VDR in human Jurkat cells expressing lentiviral VDRE-luciferase vector assessed as VDRE-mediated transcriptional activity measured after 24 hrs by luciferase transcriptional reporter assay; assay type: cell-based
[6] = target: T1, 25-hydroxyvitamin D-1 alpha hydroxylase, mitochondrial; assay: Ratio of Kcat to Km for mouse CYP27B1 measured per mol of phospholipid after 3 mins by HPLC; assay type: ADME; settings: 0.05 h; how it was run: as §1
[7] = Antiinflammatory activity in DBA/1 mouse splenocytes assessed as upregulation of LAIR1 level by measuring mean fluorescence intensity at 100 nM by flow cytometry (reference value: 766 +/- 22 au); assay type: functional, cell-based; settings: Splenocyte
How it was run: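 Splenocytes from DBA/1 mice were cultured in EMEM with 9% charcoal-stripped FBS and treated overnight at 10^-7 M, with an ethanol vehicle control. Cells were stained with fluorochrome anti-CD4 and anti-LAIR1. LAIR1 mean fluorescence was read by multiparameter flow cytometry, gated on CD4 cells.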

[8] = target: T3, Vitamin D3 receptor (Homo sapiens) (UniProt P11473); assay: Activation of VDR in human Jurkat cells expressing lentiviral VDRE-luciferase vector assessed as VDRE-mediated transcriptional activity up to 1000 nM measured after 24 hrs by luciferase transcriptional reporter assay; assay type: cell-based
T3 sequence (whole entry): T2 sequence (P11473 whole entry)
How it was run: (§2)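 Cells carry a lentiviral VDRE-luciferase reporter and were selected for 1 week with an extra 1.0 µg/mL puromycin. Growth media: Caco-2 in DMEM with 10% FBS; HaCaT in the same with 5% FBS; Jurkat in RPMI 1640 with 10% FBS. Cells were plated in FBS-free medium for 24 h, then given serial concentrations (final DMSO 0.1%) for 24 h. ONE-Glo luminescence was read after 5 min at room temperature. Triplicates.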

[9] = target: T3, Vitamin D3 receptor (Homo sapiens); assay: Activation of VDR in human Caco2 cells expressing lentiviral VDRE-luciferase vector assessed as VDRE-mediated transcriptional activity up to 1000 nM measured after 24 hrs by luciferase transcriptional reporter assay; assay type: cell-based; settings: Caco-2; how it was run: as §2
[10] = target: T3, Vitamin D3 receptor (Homo sapiens); assay: Activation of VDR in human HaCaT cells expressing lentiviral VDRE-luciferase vector assessed as VDRE-mediated transcriptional activity up to 1000 nM measured after 24 hrs by luciferase transcriptional reporter assay; assay type: cell-based; how it was run: as §2

SMILES	Km [1]	EC50 (Vitamin D3 receptor [2])	IC50 [3]	EC50 (Vitamin D3 receptor [4])	EC50 (Vitamin D3 receptor [5])	Kcat/Km [6]	Flu intensity [7]	Activity [8]	Activity [9]	Activity [10]
C=C1CC[C@H](O)C/C1=C/C=C1\CCC[C@@]2(C)[C@H]1CC[C@@H]2[C@@](C)(O)C[C@H](O)CC(C)C	2.3 ×10⁻³ mol/mol	562 nM	0.01 nM	484 nM	653 nM	5087	1480 a.u.			
C=C1/C(=C\C=C2/CCC[C@]3(C)[C@@H]([C@H](C)CCCC(C)(C)O)CC[C@@H]23)C[C@@H](O)C[C@@H]1O							1360 a.u.			
C=C1CC[C@H](O)C/C1=C/C=C1\CCC[C@@]2(C)[C@H]1CC[C@@H]2[C@@](C)(O)C[C@@H](O)CC(C)C	5.2 ×10⁻³ mol/mol		0.01 nM			4731	1480 a.u.	inactive	inactive	inactive
C=C1/C(=C\C=C2/CCC[C@]3(C)[C@@H]([C@H](C)OCCC(C)(C)O)CC[C@@H]23)C[C@@H](O)C[C@@H]1O [MAXACALCITOL]		144 nM		160 nM	0.855 nM		1480 a.u.			
C=C1/C(=C\C=C2/CCC[C@@]3(C)[C@H]2CC[C@@H]3[C@@](C)(O)C[C@@H](O)CC(C)C)C[C@@H](O)C[C@@H]1O		241 nM	0.01 nM	175 nM	203 nM		1480 a.u.			
C=C1/C(=C\C=C2/CCC[C@@]3(C)[C@H]2CC[C@@H]3[C@@](C)(O)C[C@H](O)CC(C)C)C[C@@H](O)C[C@@H]1O		172 nM	0.01 nM	117 nM	30.6 nM		1480 a.u.			
